{
  "source": "ChEMBL document CHEMBL1144077",
  "about": "“Cytotoxic lignans of Justicia ciliata” (J Nat Prod, 1999)",
  "key": {"T-24": {"tested_on": "T-24", "test": "Cytotoxicity against human T24 cells after 6 days by MTT assay", "format": "functional", "details": "for EC50: T-24, 144 h, read-out: ED50 (the source's name)", "outline": "(§1)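 Human lines kept in DMEM with 10% FBS, 2 mM glutamine, penicillin/streptomycin. 1-3 × 10^3 cells/100 µL seeded, 6 h attachment, then medium replaced with fresh medium (plus 10 mM HEPES pH 7.3) holding a range of drug concentrations. Exposure 6 days, 37 °C, CO2. MTT (1 mg/mL stock, 10 µL) for 4 h, DMSO solubilization, absorbance 550 nm. ED50 in µg/mL.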"}, "Ca-Ski": {"tested_on": "Ca-Ski", "test": "Cytotoxicity against human CaSki cells after 6 days by MTT assay", "format": "functional", "details": "for EC50: 144 h, read-out: ED50 (the source's name)", "outline": "as §1"}, "SiHa": {"tested_on": "SiHa", "test": "Cytotoxicity against human SiHa cells after 6 days by MTT assay", "format": "functional", "details": "for EC50: Homo sapiens, SiHa, 144 h, read-out: ED50 (the source's name)", "outline": "as §1"}, "HT-3": {"tested_on": "HT-3", "test": "Cytotoxicity against human HT-3 cells after 6 days by MTT assay", "format": "functional", "details": "for EC50: Homo sapiens, HT-3, 144 h, read-out: ED50 (the source's name)", "outline": "as §1"}, "[1]": {"test": "(§2) Cytotoxicity against human PLC/PRF/5 cells after 6 days by MTT assay", "format": "functional", "details": "PLC-PRF-5, 144 h, read-out: ED50 (the source's name)", "outline": "as §1"}, "[2]": {"test": "Cytotoxicity against mouse NIH/3T3-212 cells after 6 days by MTT assay", "format": "cell-based", "details": "for CC50 at 144 h: NIH/3T3-212 cells, read-out: ED50; for Activity: 144 h", "outline": "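212 cells (NIH/3T3 carrying inducible Ha-ras) kept in alpha-MEM with 10% calf serum and antibiotics. 1-3 × 10^3 cells/100 µL seeded, 6 h attachment, then fresh HEPES-supplemented (10 mM, pH 7.3) medium with graded drug concentrations for 6 days at 37 °C. MTT 4 h, DMSO dissolution, read at 550 nm. ED50 in µg/mL.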"}, "PLC-PRF-5": {"tested_on": "PLC-PRF-5", "test": "as §2", "format": "functional", "outline": "as §1"}},
  "note": "Activity calls are given as the source filed them. No cut-off for these calls is given here. Starred links: 1 amine or outer side, 2 acyl side, 3 side chain; linkers in the order of their positions; H or OH if unused. Positions of bridges follow the written chain, without caps; N, C: chain ends. Non-standard residues stand in square brackets, D forms with d. Residues, ends and D or L forms follow the SMILES beside them. Chains are numbered I, II in the order given. Actinocin(1to9) = Cc1c2oc3c(C)ccc(C(=O)[*:2])c3nc-2c(C(=O)[*:1])c(N)c1=O; NMeV = CN[C@H](C(=O)O)C(C)C; Sar = CNCC(=O)O",
  "data": [
    {"smiles": "COc1cc(-c2c3c(c(OC)c4cc(OC)c(OC)cc24)COC3=O)ccc1O", "note": "[CILINAPHTHALIDE A]", "values": [
      {"measurement": "EC50", "setting": "T-24", "result": 1.3, "unit": "µg/mL"},
      {"measurement": "EC50", "setting": "Ca-Ski", "result": 3, "unit": "µg/mL"},
      {"measurement": "EC50", "setting": "SiHa", "result": 6.4, "unit": "µg/mL"},
      {"measurement": "EC50", "setting": "HT-3", "result": 0.3, "unit": "µg/mL"},
      {"measurement": "EC50", "setting": "[1]", "result": 12, "unit": "µg/mL"},
      {"measurement": "CC50 at 144 h", "setting": "[2]", "result": "> 8", "unit": "µg/mL"}
    ]},
    {"smiles": "COc1c2c(c(-c3ccc4c(c3)OCO4)c3cc4c(cc13)OCO4)C(=O)OC2", "note": "[TAIWANIN E METHYL ETHER]", "values": [
      {"measurement": "EC50", "setting": "T-24", "result": 5, "unit": "µg/mL"},
      {"measurement": "EC50", "setting": "Ca-Ski", "result": "> 8", "unit": "µg/mL"},
      {"measurement": "EC50", "setting": "SiHa", "result": 6.1, "unit": "µg/mL"},
      {"measurement": "EC50", "setting": "HT-3", "result": 2.6, "unit": "µg/mL"},
      {"measurement": "EC50", "setting": "[1]", "result": 6.8, "unit": "µg/mL"},
      {"measurement": "CC50 at 144 h", "setting": "[2]", "result": "> 8", "unit": "µg/mL"}
    ]},
    {"smiles": "COC(=O)C(Cc1ccc2c(c1)OCO2)C(Cc1ccc2c(c1)OCO2)C(=O)OC", "note": "(stereo not drawn)", "values": [
      {"measurement": "Activity", "setting": "T-24", "result": "inactive"},
      {"measurement": "Activity", "setting": "Ca-Ski", "result": "inactive"},
      {"measurement": "Activity", "setting": "SiHa", "result": "inactive"},
      {"measurement": "Activity", "setting": "HT-3", "result": "inactive"},
      {"measurement": "Activity", "setting": "PLC-PRF-5", "result": "inactive"},
      {"measurement": "Activity", "setting": "[2]", "result": "Not Active"}
    ]},
    {"smiles": "COc1ccc(-c2c3c(c(OC)c4cc(OC)c(OC)cc24)COC3=O)cc1OC", "note": "[CILINAPHTHALIDE B]", "values": [
      {"measurement": "Activity", "setting": "T-24", "result": "inactive"},
      {"measurement": "Activity", "setting": "Ca-Ski", "result": "inactive"},
      {"measurement": "Activity", "setting": "SiHa", "result": "inactive"},
      {"measurement": "Activity", "setting": "HT-3", "result": "inactive"},
      {"measurement": "Activity", "setting": "PLC-PRF-5", "result": "inactive"},
      {"measurement": "Activity", "setting": "[2]", "result": "Not Active"}
    ]},
    {"smiles": "COc1cc2c(OC)c3c(c(-c4ccc5c(c4)OCO5)c2cc1OC)C(=O)OC3", "note": "[JUSTICIDIN A]", "values": [
      {"measurement": "EC50", "setting": "T-24", "result": 0.002, "unit": "µg/mL"},
      {"measurement": "EC50", "setting": "Ca-Ski", "result": 0.003, "unit": "µg/mL"},
      {"measurement": "EC50", "setting": "SiHa", "result": 0.0074, "unit": "µg/mL"},
      {"measurement": "EC50", "setting": "HT-3", "result": 0.0018, "unit": "µg/mL"},
      {"measurement": "EC50", "setting": "[1]", "result": 0.0022, "unit": "µg/mL"},
      {"measurement": "CC50 at 144 h", "setting": "[2]", "result": 0.0227, "unit": "µg/mL"}
    ]},
    {"smiles": "COc1ccc(-c2c3c(c(O)c4cc5c(cc24)OCO5)COC3=O)cc1OC", "values": [
      {"measurement": "Activity", "setting": "T-24", "result": "inactive"},
      {"measurement": "Activity", "setting": "Ca-Ski", "result": "inactive"},
      {"measurement": "Activity", "setting": "SiHa", "result": "inactive"},
      {"measurement": "Activity", "setting": "HT-3", "result": "inactive"},
      {"measurement": "Activity", "setting": "PLC-PRF-5", "result": "inactive"},
      {"measurement": "Activity", "setting": "[2]", "result": "Not Active"}
    ]},
    {"smiles": "Cc1c2oc3c(C)ccc(C(=O)N[C@@H]4C(=O)N[C@H](C(C)C)C(=O)N5CCC[C@H]5C(=O)N(C)CC(=O)N(C)[C@@H](C(C)C)C(=O)O[C@@H]4C)c3nc-2c(C(=O)N[C@@H]2C(=O)N[C@H](C(C)C)C(=O)N3CCC[C@H]3C(=O)N(C)CC(=O)N(C)[C@@H](C(C)C)C(=O)O[C@@H]2C)c(N)c1=O", "note": "[DACTINOMYCIN] (I: T[dV]P[Sar][NMeV] / II: T[dV]P[Sar][NMeV]; ester I:1-I:C, II:1-II:C; linker I:N-II:N via Actinocin(1to9))", "values": [
      {"measurement": "EC50", "setting": "T-24", "result": 0.0015, "unit": "µg/mL"},
      {"measurement": "EC50", "setting": "Ca-Ski", "result": 0.0019, "unit": "µg/mL"},
      {"measurement": "ED50", "setting": "SiHa", "result": 8.1, "unit": "×10⁻⁴ ug/ml"},
      {"measurement": "ED50", "setting": "HT-3", "result": 5.6, "unit": "×10⁻⁴ ug/ml"},
      {"measurement": "EC50", "setting": "[1]", "result": 0.0014, "unit": "µg/mL"}
    ]},
    {"smiles": "COc1cc2c(OC)c3c(c(-c4ccc5c(c4)OCO5)c2cc1OC)COC3=O", "note": "[NEOJUSTICIN B]", "values": [
      {"measurement": "Activity", "setting": "T-24", "result": "inactive"},
      {"measurement": "Activity", "setting": "Ca-Ski", "result": "inactive"},
      {"measurement": "Activity", "setting": "SiHa", "result": "inactive"},
      {"measurement": "Activity", "setting": "HT-3", "result": "inactive"},
      {"measurement": "Activity", "setting": "PLC-PRF-5", "result": "inactive"},
      {"measurement": "Activity", "setting": "[2]", "result": "Not Active"}
    ]},
    {"smiles": "COc1ccc(-c2c3c(c(OC)c4cc5c(cc24)OCO5)COC3=O)cc1OC", "note": "[CHINENSINAPHTHOL METHYL ETHER]", "values": [
      {"measurement": "Activity", "setting": "T-24", "result": "inactive"},
      {"measurement": "Activity", "setting": "Ca-Ski", "result": "inactive"},
      {"measurement": "Activity", "setting": "SiHa", "result": "inactive"},
      {"measurement": "Activity", "setting": "HT-3", "result": "inactive"},
      {"measurement": "Activity", "setting": "PLC-PRF-5", "result": "inactive"},
      {"measurement": "Activity", "setting": "[2]", "result": "Not Active"}
    ]}
  ]
}
